The values that follow come from ChEMBL document CHEMBL1121834, “Aromatic retinoic acid analogues. Synthesis and pharmacological activity” (J Med Chem, 1981).

Assay type in all cases: functional
For assay [1], the target named is T1, Ornithine decarboxylase (Mus musculus) (UniProt P00860).
T1 sequence (whole entry): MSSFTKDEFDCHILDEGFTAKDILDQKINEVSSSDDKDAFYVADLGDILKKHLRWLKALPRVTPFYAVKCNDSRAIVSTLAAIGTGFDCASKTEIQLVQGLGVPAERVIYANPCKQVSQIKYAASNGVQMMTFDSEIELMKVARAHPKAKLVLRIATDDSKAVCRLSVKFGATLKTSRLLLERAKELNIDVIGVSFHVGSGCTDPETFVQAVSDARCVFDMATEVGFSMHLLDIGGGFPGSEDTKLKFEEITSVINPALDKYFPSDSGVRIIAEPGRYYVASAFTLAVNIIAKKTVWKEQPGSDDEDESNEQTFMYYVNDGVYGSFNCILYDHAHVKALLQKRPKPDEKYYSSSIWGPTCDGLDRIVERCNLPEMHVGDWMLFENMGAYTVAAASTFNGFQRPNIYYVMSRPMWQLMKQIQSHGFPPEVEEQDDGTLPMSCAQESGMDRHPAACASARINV
Briefly: Inhibition of tumor promoter (TPA) -induced mouse epidermal ornithine decarboxylase (ODC) activity at 17 nmol dose level. An outline of the steps: (§1)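 Retinoid applied topically to mouse skin 1 h before topical TPA (12-O-tetradecanoylphorbol 13-acetate) to induce epidermal ODC. Dorsal skin from each group of mice was pooled and ODC activity assayed in triplicate. Activity is expressed as % inhibition of TPA-induced ODC relative to TPA-only controls (mean ± SE over groups).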

Assay [2] concerns the target T1, Ornithine decarboxylase (Mus musculus). The assay is described as follows: Inhibition of tumor promoter (TPA) -induced mouse epidermal ornithine decarboxylase (ODC) activity at 1.7 nmol dose level. The method, boiled down:
as §1

Assay [3] shares this target. The assay is described as follows: Inhibition of tumor promoter (TPA) -induced mouse epidermal ornithine decarboxylase (ODC) activity at 170 nmol dose level. The method, boiled down: as §1

Consider `CCOC(=O)c1ccc(/C=C(C)/C=C/C2=C(C)CCCC2(C)C)cc1C`, for which, in assay [1], the inhibition (as a rule, the relative decrease from the control value, in per cent) was found to be 0%.
The same measure, in the same setting: in the case of `CC1=C(/C=C/C(C)=C/C=C/c2ccccc2C(=O)O)C(C)(C)CCC1` it was 7%; in that of `CC1=C(/C=C/C(C)=C/C=C/c2ccccc2O)C(C)(C)CCC1`, 25%.
As for `CC1=C(/C=C/C(C)=C/c2ccc(C(=O)O)cc2)C(C)(C)CCC1`, the values for the inhibition in assay [1], in assay [2] and in assay [3] were 77%, 62% and 87%, respectively.
In turn, `CC1=C(/C=C/C(C)=C\C=C\c2ccccc2O)C(C)(C)CCC1` registered an inhibition in assay [1] of 0%.
As for `CC1=C(/C=C/C(C)=C\c2ccc(C(=O)O)cc2)C(C)(C)CCC1`, the inhibition stood at 43% in assay [1], 33% in assay [2] and 64% in assay [3].
In assay [1], `CCOC(=O)c1ccc(/C=C(C)/C=C/C23OC2(C)CCCC3(C)C)cc1` (stereo unspecified) came in with an inhibition of 71%.
